According to ChEMBL document CHEMBL1765048 (J Med Chem, 2011):
Active and inactive are the calls of the source. The calls are words filed in the database; no cut-off is given here.

Legend:
D(3) dopamine receptor [1] = biological target: D(3) dopamine receptor (Homo sapiens, UniProt P35462, V87F); assay: Displacement of [3H]spiperone from human dopamine D3 receptor V2.61F mutant expressed in HEK293 cells after 60 mins; format: cell-based
Summary of the method: (§1)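 Membranes from HEK293 cells transiently transfected with wild-type or mutant D3 were harvested at 48 h. KD and Bmax were set by [3H]spiperone saturation. Competition at 20-200 μg/mL protein for 1 h at 37 °C, ended by filtration on PEI-soaked GF/B filters, then scintillation counting. Ki by Cheng-Prusoff as mean ± SEM of 3-12 experiments in triplicate.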

Homo sapiens = organism: Homo sapiens; assay: Selectivity ratio of Ki for human dopamine D3 receptor V2.61F mutant to Ki for wild type human dopamine D3 receptor
D(3) dopamine receptor [2] = biological target: T1, D(3) dopamine receptor (Homo sapiens, UniProt P35462); assay: Displacement of [3H]spiperone from wild type human dopamine D3 receptor expressed in HEK293 cells after 60 mins; format: cell-based; summary of the method: as §1
D(3) dopamine receptor [3] = biological target: T1, D(3) dopamine receptor; assay: Displacement of [3H]spiperone from human dopamine D3 receptor expressed in CHO cells after 60 mins; format: cell-based
Summary of the method: (§2)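 Incubated 60 min at 37 °C in sodium-free buffer: 50 mM Tris-HCl, 1 mM EDTA, 5 mM MgCl2, 0.1 mM DTT, bacitracin, trypsin inhibitor, pH 7.4. Ki by Cheng-Prusoff; 3-9 experiments in triplicate.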

D(3) dopamine receptor [4] = biological target: T1, D(3) dopamine receptor; assay: Agonist activity at human dopamine D3 receptor expressed in HEK293 cells co-expressing Galphao1 assessed as incorporation of [35S]GTPgammaS into Galphao1 after 30 mins by scintillation counting; format: functional, cell-based
Summary of the method: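 Membranes from HEK293 cells transiently transfected with D3 plus PTX-insensitive Gαo; expression 1100 fmol/mg. Buffer: 20 mM Hepes, 10 mM MgCl2, 100 mM NaCl, 70 mg/L saponin, pH 7.4. Membranes at 30-50 μg/mL, with compound and 10 μM GDP, preincubated 30 min at 37 °C. Then 0.10 nM [35S]GTPγS added for 30 min at 37 °C. Filtration, scintillation counting.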

D(3) dopamine receptor [5] = biological target: D(3) dopamine receptor (Homo sapiens, UniProt P35462, D110E); assay: Displacement of [3H]spiperone from human dopamine D3 receptor D3.32E mutant expressed in HEK293 cells after 60 mins; format: cell-based; summary of the method: as §1
D(3) dopamine receptor [6] = biological target: T1, D(3) dopamine receptor; assay: Displacement of [3H]spiperone from human dopamine D3 receptor S5.42A mutant expressed in HEK293 cells after 60 mins; format: cell-based; summary of the method: as §1
D(2) dopamine receptor [7] = biological target: T2, D(2) dopamine receptor (Homo sapiens, UniProt P14416); assay: Displacement of [3H]7-OH-DPAT from human dopamine D2long receptor expressed in CHO cells after 60 mins; format: cell-based
Summary of the method: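 CHO membranes stably expressing D2long (200 μg protein/well) incubated with 1.0 nM [3H]7-OH-DPAT for 60 min at 37 °C. […] Ki from Cheng-Prusoff; 3-8 experiments in triplicate.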

D(2) dopamine receptor [8] = biological target: T2, D(2) dopamine receptor; assay: Displacement of [3H]spiperone from human dopamine D2long receptor expressed in CHO cells after 60 mins; format: cell-based; summary of the method: as §2
D(3) dopamine receptor [9] = biological target: T1, D(3) dopamine receptor; assay: Displacement of [3H]7-OH-DPAT from human dopamine D3 receptor expressed in CHO cells after 60 mins; format: cell-based
D(3) dopamine receptor [10] = biological target: T1, D(3) dopamine receptor; assay: Displacement of [3H]spiperone from human dopamine D3 receptor H6.55A mutant expressed in HEK293 cells after 60 mins
D(3) dopamine receptor [11] = biological target: D(3) dopamine receptor (Homo sapiens, UniProt P35462, S196A); assay: Displacement of [3H]spiperone from human dopamine D3 receptor S5.46A mutant expressed in HEK293 cells after 60 mins; format: cell-based; summary of the method: as §1
D(2) dopamine receptor [12] = biological target: T2, D(2) dopamine receptor; assay: Displacement of [3H]spiperone from human dopamine D2short receptor expressed in CHO cells after 60 mins; format: cell-based; summary of the method: as §2
D(1A) dopamine receptor = D(1A) dopamine receptor (Sus scrofa, UniProt P50130); assay: Displacement of [3H]SCH23390 from dopamine D1 receptor in porcine cerebral cortex after 60 mins; format: tissue-based
[13] = Displacement of [3H]prazosin from adrenergic alpha1 receptor in porcine cerebral cortex after 60 mins; format: tissue-based, Sus scrofa
D(4) dopamine receptor = biological target: T3, D(4) dopamine receptor (Homo sapiens, UniProt P21917); assay: Displacement of [3H]spiperone from human dopamine D4.4 receptor expressed in CHO cells after 60 mins; format: cell-based; summary of the method: as §2
T3 sequence (P21917 whole entry): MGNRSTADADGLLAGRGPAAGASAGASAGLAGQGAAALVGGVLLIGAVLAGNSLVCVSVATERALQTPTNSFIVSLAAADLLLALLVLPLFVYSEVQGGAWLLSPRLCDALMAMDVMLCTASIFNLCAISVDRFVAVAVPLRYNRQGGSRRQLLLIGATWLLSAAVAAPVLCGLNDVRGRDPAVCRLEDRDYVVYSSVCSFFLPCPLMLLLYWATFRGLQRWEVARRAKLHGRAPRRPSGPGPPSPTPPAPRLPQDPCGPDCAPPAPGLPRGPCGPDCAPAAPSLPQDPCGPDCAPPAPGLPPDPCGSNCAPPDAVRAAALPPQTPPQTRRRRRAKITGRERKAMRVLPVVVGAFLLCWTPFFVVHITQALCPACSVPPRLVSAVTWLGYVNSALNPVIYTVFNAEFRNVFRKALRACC

D(2) dopamine receptor [14] = biological target: T2, D(2) dopamine receptor; assay: Agonist activity at human dopamine D2long receptor expressed in HEK293 cells co-expressing Galphao1 assessed as incorporation of [35S]GTPgammaS into Galphao1 after 30 mins by scintillation counting; format: functional, cell-based
Summary of the method: (§3)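 Membranes from HEK293 cells transiently co-transfected with D2long and PTX-insensitive Gαo (receptor 1500 ± 50 fmol/mg), harvested 48 h post-transfection. Buffer: 20 mM Hepes, 10 mM MgCl2, 100 mM NaCl, 70 mg/L saponin, pH 7.4. Membranes (30-50 μg/mL protein), compound and 10 μM GDP preincubated 30 min at 37 °C, then 0.10 nM [35S]GTPγS added for 30 min at 37 °C. Reaction stopped by filtration and bound counts read.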

D(2) dopamine receptor [15] = biological target: T2, D(2) dopamine receptor; assay: Agonist activity at human dopamine D2long receptor expressed in CHO cells assessed as induction of [3H]thymidine incorporation after 2 hrs
D(3) dopamine receptor [16] = biological target: T1, D(3) dopamine receptor; assay: Agonist activity at human dopamine D3 receptor expressed in CHO cells assessed as induction of [3H]thymidine incorporation after 2 hrs; format: functional, cell-based
Summary of the method: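 CHO dhfr- cells stably expressing D3 receptor labeled with 0.02 μCi [3H]thymidine per well (specific activity […]) for 2 h after stimulation with compound. […] Operational model used to estimate τ.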

D(2) dopamine receptor [17] = biological target: T2, D(2) dopamine receptor; assay: Agonist activity at human dopamine D2long receptor expressed in CHO cells assessed as increase of forskolin-induced cAMP accumulation by bioluminescence assay
D(2) dopamine receptor [18] = biological target: T2, D(2) dopamine receptor; assay: Agonist activity at human dopamine D2long receptor expressed in HEK293 cells co-expressing Galphai2 assessed as incorporation of [35S]GTPgammaS into Galphai2 after 30 mins by scintillation counting; format: functional, cell-based
Summary of the method: as §3, with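 “PTX-insensitive Gαi2” for “PTX-insensitive Gαo”, “(receptor 4900” for “(receptor 1500”, “± 440” for “± 50”, “at 30” for “at 37”, “for 75” for “for 30”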

D(2) dopamine receptor [19] = biological target: T2, D(2) dopamine receptor; assay: Antagonist activity at human dopamine D2long receptor expressed in CHO cells assessed as inhibition of forskolin-induced cAMP accumulation by bioluminescence assay; format: functional, cell-based
Summary of the method: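 CHO cells stably expressing D2long, seeded at 5000 cells/well 24 h before assay and washed with PBS. Compounds added with 20 μM forskolin in serum-free medium containing 500 μM IBMX and 100 μM Ro 20-1724, pH 7.4, for 15 min at 25 °C. cAMP read by cAMP-Glo luminescence (PKA kinase reaction, then Kinase-Glo).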

D(3) dopamine receptor (Homo sapiens, UniProt P35462, V87F), sequence (P35462 as listed by the source V87F): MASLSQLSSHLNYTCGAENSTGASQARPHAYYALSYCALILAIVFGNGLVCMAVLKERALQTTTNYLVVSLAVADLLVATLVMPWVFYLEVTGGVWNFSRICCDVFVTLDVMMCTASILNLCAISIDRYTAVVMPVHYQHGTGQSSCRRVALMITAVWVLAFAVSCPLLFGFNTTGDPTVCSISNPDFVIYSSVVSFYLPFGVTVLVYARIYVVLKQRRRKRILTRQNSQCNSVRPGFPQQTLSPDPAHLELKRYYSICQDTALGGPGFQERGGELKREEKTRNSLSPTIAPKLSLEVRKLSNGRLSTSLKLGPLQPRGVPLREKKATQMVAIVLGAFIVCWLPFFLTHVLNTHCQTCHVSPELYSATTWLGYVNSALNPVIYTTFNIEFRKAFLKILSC
T2 sequence (P14416 whole entry): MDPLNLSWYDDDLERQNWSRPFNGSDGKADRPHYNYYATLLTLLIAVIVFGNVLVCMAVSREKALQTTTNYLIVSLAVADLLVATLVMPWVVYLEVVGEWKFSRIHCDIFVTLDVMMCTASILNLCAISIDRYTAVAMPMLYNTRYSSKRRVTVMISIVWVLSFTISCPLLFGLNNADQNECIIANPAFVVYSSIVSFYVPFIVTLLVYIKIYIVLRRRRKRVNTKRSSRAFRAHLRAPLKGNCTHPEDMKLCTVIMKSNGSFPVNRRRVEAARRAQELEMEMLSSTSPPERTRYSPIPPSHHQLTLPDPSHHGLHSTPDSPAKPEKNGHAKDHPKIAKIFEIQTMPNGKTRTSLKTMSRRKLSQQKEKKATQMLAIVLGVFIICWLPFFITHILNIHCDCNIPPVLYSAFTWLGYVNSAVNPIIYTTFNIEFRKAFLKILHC
T1 sequence (P35462 whole entry): as the sequence (P35462 as listed by the source V87F) above, with S9G, F87V counted along it
D(1A) dopamine receptor, sequence (P50130 whole entry): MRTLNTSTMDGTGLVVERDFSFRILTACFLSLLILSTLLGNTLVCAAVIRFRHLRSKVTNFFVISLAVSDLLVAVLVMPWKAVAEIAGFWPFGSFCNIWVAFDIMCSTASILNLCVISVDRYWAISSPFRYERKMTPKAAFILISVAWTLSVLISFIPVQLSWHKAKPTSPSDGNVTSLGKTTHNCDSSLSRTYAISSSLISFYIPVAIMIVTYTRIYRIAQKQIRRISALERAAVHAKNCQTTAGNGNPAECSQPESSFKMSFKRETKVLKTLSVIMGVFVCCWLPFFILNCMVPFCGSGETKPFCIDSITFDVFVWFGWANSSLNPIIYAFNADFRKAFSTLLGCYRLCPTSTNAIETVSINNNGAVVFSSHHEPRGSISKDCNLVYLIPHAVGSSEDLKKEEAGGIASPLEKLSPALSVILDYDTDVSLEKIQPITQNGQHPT
D(3) dopamine receptor (Homo sapiens, UniProt P35462, D110E), sequence (P35462 as listed by the source D110E): as the sequence (P35462 as listed by the source V87F) above, with F87V, D110E counted along it
D(3) dopamine receptor (Homo sapiens, UniProt P35462, S196A), sequence (P35462 as listed by the source S196A): as the sequence (P35462 as listed by the source V87F) above, with F87V, S196A counted along it

SMILES	Ki (D(3) dopamine receptor [1])	Ratio Ki (Homo sapiens)	Ki (D(3) dopamine receptor [2])	Ki (D(3) dopamine receptor [3])	Ki (D(3) dopamine receptor [5])	Ki (D(3) dopamine receptor [6])	Ki (D(2) dopamine receptor [7])	Ki (D(2) dopamine receptor [8])	Ki (D(3) dopamine receptor [9])	Ki (D(3) dopamine receptor [10])	Ki (D(3) dopamine receptor [11])	Ki (D(2) dopamine receptor [12])	Ki (D(1A) dopamine receptor)	Ki [13]	Ki (D(4) dopamine receptor)	other results
CCCN(CCCCNC(C)=O)C1Cc2ccccc2C1	330 nM	0.8	410 nM	–	–	–	–	–	–	–	–	–	–	–	–	–
CCCN(CCCCNC(=O)c1ccc(-c2ccccc2)cc1)[C@@H]1CCn2nccc2C1	3700 nM	190	19 nM	15 nM	1400 nM	240 nM	49 nM	300 nM	6.3 nM	43 nM	15 nM	–	–	–	–	EC50 (D(3) dopamine receptor [4]): 51 nM
CCCCC(=O)NCCCCN(CCC)C1Cc2ccccc2C1	760 nM	17	44 nM	–	–	–	–	–	–	–	–	–	–	–	–	–
CCCN(CCCCNC(=O)c1ccc(-c2ccccc2)cc1)C1CCn2nccc2C1 (racemic)	–	–	–	0.71 nM	–	–	–	150 nM	–	–	–	77 nM	6800 nM	520 nM	59 nM	–
CCCN(CCCCNC(=O)c1ccccc1)C1Cc2ccccc2C1	250 nM	93	2.7 nM	–	–	–	–	–	–	–	–	–	–	–	–	–
CCCN(CCC)[C@H]1CCn2nccc2C1	420 nM	2.8	150 nM	31 nM	8100 nM	840 nM	4.6 nM	410 nM	14 nM	420 nM	45 nM	270 nM	53000 nM	5100 nM	380 nM	–
CCCN(CCCCNC(=O)c1ccc(-c2ccccc2)cc1)[C@H]1CCn2nccc2C1	170 nM	2200	0.076 nM	0.19 nM	850 nM	2.3 nM	1 nM	5.3 nM	0.027 nM	0.98 nM	0.058 nM	–	–	–	–	EC50 (D(3) dopamine receptor [4]): 0.056 nM; EC50 (D(2) dopamine receptor [14]): 26 nM; EC50 (D(2) dopamine receptor [15]): 0.51 nM; EC50 (D(3) dopamine receptor [16]): 0.0028 nM; EC50 (D(2) dopamine receptor [17]): 110 nM; EC50 (D(2) dopamine receptor [18]): 370 nM
CCCN(CCCCNC(=O)c1ccc(-c2ccccc2)cc1)C1CCn2ncc(C=O)c2C1 (centres undefined)	–	–	–	39 nM	–	–	–	8400 nM	–	–	–	4700 nM	23000 nM	3800 nM	6300 nM	–
COc1ccccc1N1CCN(CCCCNC(=O)c2ccc(-c3ccccc3)cc2)CC1	180 nM	–	0.9 nM	0.22 nM	790 nM	2.8 nM	–	–	–	0.58 nM	0.16 nM	–	570 nM	5.6 nM	27 nM	inhibition (D(2) dopamine receptor [19]): Active
CCCN(CCCCNC(=O)c1ccc(-c2ccccc2)cc1)C1Cc2cccn3ncc(c23)C1 (centres undefined)	–	–	–	0.55 nM	–	–	–	270 nM	–	–	–	240 nM	1800 nM	86 nM	230 nM	–
CCCN(CCC)[C@@H]1CCn2nccc2C1	–	–	–	2100 nM	–	–	57000 nM	55000 nM	4300 nM	–	–	53000 nM	68000 nM	2900 nM	17000 nM	–
CCCN(CCCCNC(=O)c1ccc(-c2ccccc2)cc1)C1CCn2ncc(Cl)c2C1 (centres undefined)	–	–	–	0.59 nM	–	–	–	100 nM	–	–	–	43 nM	3600 nM	260 nM	190 nM	–
CCCN(CCC)C1Cc2ccccc2C1	350 nM	1.5	230 nM	–	–	–	–	–	–	–	–	–	–	–	–	–
